Experimental data published in PMC5965255 (Neoplasia (New York, N.Y.), 2016).
In brackets after ≈: the same amount, converted by molar mass.

Assays:
[1] = test system: Panc-1-luc human pancreatic tumors implanted SC; experiment: Antitumor activity in mice with subcutaneous Panc-1-luc tumors; format: in vivo, athymic nude mice; details: IP twice a week; DHA-dFdC 50 mg/kg or molar equivalent doses
Outline: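 Male athymic nude mice (6-8 weeks) received SC injections of 5 × 10^6 Panc-1-luc cells in DMEM/Matrigel 1:1 (v/v) in the right flank. At 5-7 mm tumours (day 5), mice were randomised into 5 groups (n = 5-6). Groups got IP test compound at 50 mg/kg or molar equivalents. The vehicle was Tween 80/ethanol/water 1:0.52:8.48 with 5% w/v mannitol (dFdC in 5% mannitol). Dosing was twice weekly, up to six times. Caliper volumes were V = ½ × L1 × L2 × L2.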

[2] = Pancreatic tissue levels and biodistribution after IV injection; format: in vivo, BALB/c mice; details: mouse pancreas, IV 75 mg/kg, noncompartmental
Outline: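 Healthy female BALB/c mice (17-20 weeks) received 75 mg/kg IV in Tween 80/ethanol/5% mannitol aqueous solution. Mice were euthanized at six time points from 5 to 300, n = 3-4 each. Pancreas was homogenized, extracted with ethyl acetate and analysed by HPLC: methanol/1% acetic acid 85:15, 1.2 ml/min, detection 300 nm.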

[3] = test system: orthotopic Panc-1-luc pancreatic tumors; experiment: Antitumor activity in mice with orthotopic Panc-1-luc tumors; format: in vivo, athymic nude mice
Outline: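 Male athymic nude mice (6-8 weeks) received ~50 μl of Panc-1-luc cells (~2 × 10^7/ml in 1:1 DMEM/Matrigel) into the pancreas under isoflurane anaesthesia. After four weeks, randomised (n = 5-7) to test compound (Tween 80/ethanol/water, 5% w/v mannitol), dFdC at molar equivalent (~0.087 […], 5% mannitol) or untreated. IP twice weekly, seven doses in total. Tumours dissected and weighed 30 days after first dose.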

[4] = cited from earlier work
Panc-1-luc cells = details: cited from earlier work
Solubility of DHA-dFdC = format: physicochemical
Outline: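 Indirect aqueous solubility used isopropyl myristate (IPM)/water partitioning. Saturated IPM solution was centrifuged (14,000 rpm, 10 min) and the supernatant measured by HPLC after methanol dilution (A1). Water was added at Vwater/VIPM 10, vortexed 5 min, left 15 min and centrifuged (14,000 rpm, 15 min). The IPM layer was re-assayed (A2) and the partition coefficient calculated from A1, A2 and the volume ratio.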

[5] = test system: dFdC-sensitive cancer cell lines; details: various dFdC-sensitive cancer cell lines; cited from earlier work
tumor cells in culture = details: many tumor cells in culture; cited from earlier work
Panc-02 cells = experiment: MTT cytotoxicity assay; format: cell-based, mouse; details: Panc-02, high concentrations (10-100 μM)
Outline: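 Cells seeded at 1500/well and left overnight at 37°C, 5% CO2. Treated with serial concentrations of test compound, dFdC, DHA or 1:1 molar dFdC+DHA (lipids in DMSO, dFdC in medium). Exposure: Panc-1-luc 24 h, Panc-02 48 h, BxPC-3 72 h. In a separate Panc-02 run, 10-100 μM for 4 h. Survival read by MTT; IC50 obtained by curve fitting.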

Cl.Nc1ccn([C@@H]2O[C@H](CO)[C@@H](O)C2(F)F)c(=O)n1 [dFdC, 2′, 2′-difluorodeoxycytidine HCl]
Tumor growth compared with vehicle control [1]: did not significantly inhibit the tumor growth | AUC0 -∞ in pancreas [2]: 787.71 µg·min/g | Tumor growth ([3]; IP twice a week, DHA-dFdC 50 mg/kg, dFdC molar equivalent): did not show significant activity | Cleaved lamin-A positive staining in tumors ([3]; compared with untreated mice): not different from that in mice that were left untreated | Loss of dFdC by deamination ([4]; after intravenous administration): about 90% | Administered dFdC excreted in the urine [4]: More than 99% | Unchanged dFdC in the urine [4]: 5% | Sensitivity of Panc-1 tumor cells (Panc-1-luc cells): resistant

CCCCCCCCCCCCCCCCCC(=O)Nc1ccn(C2OC(CO)C(O)C2(F)F)c(=O)n1 (centres unmarked) [4-(N)-stearoyl dFdC]
Solubility in water (Solubility of DHA-dFdC; direct method): 1.38 ± 1.60 µg/mL (≈ 2.61 µM) | Solubility in water (Solubility of DHA-dFdC; indirect method (IPM/water partitioning), room temperature): 1.39 ± 0.10 µg/mL (≈ 2.62 µM) | Cytotoxicity compared with dFdC [5]: not significantly more cytotoxic than dFdC

CC/C=C\C/C=C\C/C=C\C/C=C\C/C=C\C/C=C\CCC(=O)O[C@@H](C(=O)O[C@H]1C[C@@]2(O)[C@@H](OC(=O)c3ccccc3)[C@@H]3[C@]4(OC(C)=O)CO[C@@H]4C[C@H](O)[C@@]3(C)C(=O)[C@H](OC(C)=O)C(=C1C)C2(C)C)[C@@H](NC(=O)c1ccccc1)c1ccccc1 [DHA-paclitaxel conjugate]
Cytotoxicity compared with paclitaxel (tumor cells in culture): not more cytotoxic than paclitaxel alone

CC/C=C\C/C=C\C/C=C\C/C=C\C/C=C\C/C=C\CCC(=O)O [DHA, Cis-4,7,10,13,16,19-docosahexaenoic acid]
Tumor growth compared with vehicle control [1]: did not significantly inhibit the tumor growth | Cytotoxicity after 4 hours of coincubation (Panc-02 cells): did not show significant cytotoxicity
